Experimental data as given in ChEMBL document CHEMBL3997808 (J Med Chem, 2017).
≈ marks a conversion by molar mass, not a printed value.

Experiments:
[1] = target: T1, Nuclear receptor subfamily 1 group I member 2 (Homo sapiens, UniProt O75469); assay: Activation of human PXR; assay type: ADME
T1 sequence (O75469 whole entry): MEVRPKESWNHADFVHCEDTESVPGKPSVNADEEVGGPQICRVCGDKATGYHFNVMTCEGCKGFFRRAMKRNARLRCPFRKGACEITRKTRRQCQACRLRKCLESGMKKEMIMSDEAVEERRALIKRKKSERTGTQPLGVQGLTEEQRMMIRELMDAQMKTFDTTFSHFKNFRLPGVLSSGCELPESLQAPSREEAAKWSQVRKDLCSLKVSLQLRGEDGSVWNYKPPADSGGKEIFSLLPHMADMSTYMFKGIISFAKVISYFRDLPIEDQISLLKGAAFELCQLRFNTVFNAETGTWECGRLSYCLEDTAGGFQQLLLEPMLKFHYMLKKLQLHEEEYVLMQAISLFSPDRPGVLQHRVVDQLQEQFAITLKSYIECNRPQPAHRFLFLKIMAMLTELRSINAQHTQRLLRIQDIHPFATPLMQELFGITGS

[2] = Stability in human microsomes measured up to 45 mins; assay type: ADME, Microsome; conditions: 0.75 h
[3] = Cmax in cynomolgus monkey at 1.9 mg/kg, po; assay type: ADME, organism-based, Macaca fascicularis; design: dose 1.9 mg/kg, route oral; conditions: in vivo
Heart = assay: Drug uptake in Han Wistar rat heart at 2 mg/kg, iv administered as 4 hrs infusion; assay type: ADME, organism-based; conditions: in vivo
Procedure, shortened: (§1)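 Rats received a 4 h iv infusion, after which terminal tissue samples were collected. Parent drug concentrations were measured in each tissue and compared with blood levels.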

[4] = Drug metabolism in rat hepatocytes assessed as glucuronide metabolite M569 formation at 10 uM measured up to 4 hrs; assay type: ADME, cell-based, Hepatocyte
Procedure, shortened: (§2)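 Compound at 10 μM was incubated with hepatocyte suspensions at 1 million cells/mL. Incubation ran at 37°C under 5% CO2:95% O2 for up to 4 h.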

[5] = Clearance in rat at 1.1 mg/kg, iv; assay type: ADME, organism-based; conditions: in vivo
[6] = Cmax in rat at 2.1 mg/kg, po; assay type: ADME, organism-based; design: dose 2.1 mg/kg, route oral; conditions: in vivo
[7] = Drug metabolism in rat hepatocytes assessed as (S)-5-benzyl-N-(4-oxo-2,3,4,5-tetrahydrobenzo[b][1,4]oxazepin-3-yl)-1H-1,2,4-triazole-3-carboxamide formation at 10 uM measured up to 4 hrs; assay type: ADME, cell-based, Hepatocyte; procedure, shortened: as §2
Blood = assay: Drug uptake in Han Wistar rat blood at 2 mg/kg, iv administered as 4 hrs infusion; assay type: ADME, organism-based; conditions: in vivo; procedure, shortened: as §1
Brain = assay: Drug uptake in Han Wistar rat brain at 2 mg/kg, iv administered as 4 hrs infusion; assay type: ADME, organism-based; conditions: in vivo; procedure, shortened: as §1
[8] = target: Voltage-gated inwardly rectifying potassium channel KCNH2 (Homo sapiens, UniProt Q12809); assay: Inhibition of human ERG expressed in HEK293 cells; assay type: cell-based
Kidney = assay: Drug uptake in Han Wistar rat kidney at 2 mg/kg, iv administered as 4 hrs infusion; assay type: ADME, organism-based; conditions: in vivo; procedure, shortened: as §1
[9] = Volume of distribution at steady state in cynomolgus monkey at 1.2 mg/kg, iv; assay type: ADME, organism-based, Macaca fascicularis; conditions: in vivo, read-out: Vdss
[10] = Drug metabolism in cynomolgus monkey hepatocytes assessed as (S)-3-amino-5-methyl-2,3-dihydrobenzo[b][1,4]oxazepin-4(5H)-one formation at 10 uM measured up to 4 hrs; assay type: ADME, cell-based, Macaca fascicularis, Hepatocyte; procedure, shortened: as §2
[11] = Drug metabolism in rat hepatocytes assessed as 5-benzyl-1H-1,2,4-triazole-3-carboxylic acid formation at 10 uM measured up to 4 hrs; assay type: ADME, cell-based, Hepatocyte; procedure, shortened: as §2
[12] = Oral bioavailability in cynomolgus monkey at 1.9 mg/kg; assay type: ADME, organism-based, Macaca fascicularis; conditions: in vivo
[13] = Tmax in rat at 2.1 mg/kg, po; assay type: ADME, organism-based; conditions: in vivo
[14] = Fraction unbound in human blood; assay type: ADME, tissue-based
Cynomolgus monkey = assay: Toxicity in cynomolgus monkey at 2 to 1000 mg/kg, po after 1 month; assay type: organism-based, Macaca fascicularis; conditions: in vivo, 730.5 h
[15] = target: T2, Receptor-interacting serine/threonine-protein kinase 1 (Mus musculus, UniProt Q60855); assay: Displacement of (14-(2-{[3-({2-{[4-(cyanomethyl)phenyl]amino}-6-[(5-cyclopropyl-1H-pyrazol-3-yl)-amino]-4-pyrimidinyl}amino)propyl]amino}-2-oxoethyl)-16,16,18,18-tetramethyl-6,7,7a,8a,9,10,16,18-octahydrobenzo[2'',3'']indolizino-[8'',7'':5',6']pyrano[3',2':3,4]pyrido[1,2-a]indol-5-ium-2-sulfonate from mouse RIP1 (1 to 378 residues) expressed in baculovirus infected insect cells measured for 50 mins by fluorescence polarization assay
T2 sequence (Q60855 whole entry): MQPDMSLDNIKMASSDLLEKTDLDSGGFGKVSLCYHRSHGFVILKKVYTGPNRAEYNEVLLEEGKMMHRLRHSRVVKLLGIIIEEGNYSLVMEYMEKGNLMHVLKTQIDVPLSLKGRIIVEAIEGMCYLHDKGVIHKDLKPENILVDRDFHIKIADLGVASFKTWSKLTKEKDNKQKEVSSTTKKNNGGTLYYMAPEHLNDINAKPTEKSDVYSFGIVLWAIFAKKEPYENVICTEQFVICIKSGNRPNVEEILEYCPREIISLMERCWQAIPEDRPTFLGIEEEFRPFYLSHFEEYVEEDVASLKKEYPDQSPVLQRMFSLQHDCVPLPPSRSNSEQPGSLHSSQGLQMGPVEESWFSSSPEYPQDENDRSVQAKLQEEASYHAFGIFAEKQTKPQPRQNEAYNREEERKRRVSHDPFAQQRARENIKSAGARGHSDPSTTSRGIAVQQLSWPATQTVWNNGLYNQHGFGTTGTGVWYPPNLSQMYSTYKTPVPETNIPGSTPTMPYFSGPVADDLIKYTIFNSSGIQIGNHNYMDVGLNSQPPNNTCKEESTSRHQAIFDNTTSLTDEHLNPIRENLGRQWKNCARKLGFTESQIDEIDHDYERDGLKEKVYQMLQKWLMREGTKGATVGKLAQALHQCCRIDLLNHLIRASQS
Procedure, shortened: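 Competitive FP binding assay in which test compounds displace a fluorescently labeled ATP-competitive ligand from RIP1.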

[16] = Drug metabolism in human hepatocytes assessed as 5-(hydroxy(phenyl)methyl)-N-((S)-5-methyl-4-oxo-2,3,4,5-tetrahydrobenzo[b][1,4]oxazepin-3-yl)-1H-1,2,4-triazole-3-carboxamide formation at 10 uM measured up to 4 hrs; assay type: ADME, cell-based, Hepatocyte; procedure, shortened: as §2
[17] = Solubility of the compound in FaSSIF; assay type: physicochemical
[18] = Inhibition of recombinant human cytochrome P450; assay type: ADME; conditions: recombinant enzyme
[19] = Kinetic solubility in phosphate buffer saline at pH 7.4 by chemiluminescence nitrogen detection method; assay type: physicochemical; conditions: phosphate buffered saline, read-out: Kinetic_solubility
Procedure, shortened: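 Kinetic aqueous solubility measured by chemiluminescent nitrogen detection (CLND) in phosphate-buffered saline pH 7.4. The solution was prepared from a DMSO stock of the inhibitor.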

[20] = AUC (0 to infinity) in rat at 2 mg/kg, po; assay type: ADME, organism-based; design: dose 2 mg/kg, route oral, time infinity; conditions: in vivo
[21] = Drug metabolism in human hepatocytes assessed as (S)-5-benzyl-N-(4-oxo-2,3,4,5-tetrahydrobenzo[b][1,4]oxazepin-3-yl)-1H-1,2,4-triazole-3-carboxamide formation at 10 uM measured up to 4 hrs; assay type: ADME, cell-based, Hepatocyte; procedure, shortened: as §2
[22] = Fraction unbound in rat blood; assay type: ADME, tissue-based
Cytochrome P450 2C9 = Cytochrome P450 2C9 (Homo sapiens, UniProt P11712); assay: Inhibition of recombinant human CYP2C9; assay type: ADME
[23] = AUC in rat at 2.1 mg/kg, po; assay type: ADME, organism-based; conditions: in vivo
[24] = Oral bioavailability in rat at 2.1 mg/kg; assay type: ADME, organism-based; conditions: in vivo
[25] = Drug metabolism in human hepatocytes assessed as glucuronide metabolite M553 formation at 10 uM measured up to 4 hrs; assay type: ADME, cell-based, Hepatocyte; procedure, shortened: as §2

Sequence of Voltage-gated inwardly rectifying potassium channel KCNH2 (Q12809 whole entry, the tested form may be a part): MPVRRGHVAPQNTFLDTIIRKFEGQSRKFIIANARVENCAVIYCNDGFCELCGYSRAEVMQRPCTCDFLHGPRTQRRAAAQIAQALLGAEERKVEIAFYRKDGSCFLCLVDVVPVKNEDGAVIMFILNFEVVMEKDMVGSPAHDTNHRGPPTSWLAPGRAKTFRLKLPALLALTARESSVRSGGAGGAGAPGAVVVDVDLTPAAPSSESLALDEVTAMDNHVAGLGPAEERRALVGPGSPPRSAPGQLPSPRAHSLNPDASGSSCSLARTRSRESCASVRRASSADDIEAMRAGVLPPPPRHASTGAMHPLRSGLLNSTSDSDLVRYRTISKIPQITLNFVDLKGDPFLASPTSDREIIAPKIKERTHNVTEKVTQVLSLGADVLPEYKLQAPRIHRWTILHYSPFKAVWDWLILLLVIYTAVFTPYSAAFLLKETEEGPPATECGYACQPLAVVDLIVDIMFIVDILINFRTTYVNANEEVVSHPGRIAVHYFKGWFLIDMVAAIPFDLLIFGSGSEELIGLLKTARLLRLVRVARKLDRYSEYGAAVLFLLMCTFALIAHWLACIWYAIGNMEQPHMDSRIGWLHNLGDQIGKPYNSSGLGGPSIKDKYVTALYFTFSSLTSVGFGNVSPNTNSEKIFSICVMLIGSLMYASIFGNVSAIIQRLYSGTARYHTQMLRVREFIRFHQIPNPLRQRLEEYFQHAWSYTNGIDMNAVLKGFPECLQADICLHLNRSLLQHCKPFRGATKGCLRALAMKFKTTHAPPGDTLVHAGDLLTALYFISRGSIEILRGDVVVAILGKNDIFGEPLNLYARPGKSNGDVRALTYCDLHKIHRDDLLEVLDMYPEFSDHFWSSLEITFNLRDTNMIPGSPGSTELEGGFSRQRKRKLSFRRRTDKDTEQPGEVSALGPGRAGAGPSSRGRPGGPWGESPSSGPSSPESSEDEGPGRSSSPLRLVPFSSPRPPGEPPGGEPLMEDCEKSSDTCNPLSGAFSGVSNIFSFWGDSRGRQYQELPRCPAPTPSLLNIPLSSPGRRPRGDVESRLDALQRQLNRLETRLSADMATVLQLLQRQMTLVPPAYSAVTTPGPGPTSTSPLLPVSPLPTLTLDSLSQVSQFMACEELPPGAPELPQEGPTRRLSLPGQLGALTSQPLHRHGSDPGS
Sequence of Cytochrome P450 2C9 (P11712 whole entry): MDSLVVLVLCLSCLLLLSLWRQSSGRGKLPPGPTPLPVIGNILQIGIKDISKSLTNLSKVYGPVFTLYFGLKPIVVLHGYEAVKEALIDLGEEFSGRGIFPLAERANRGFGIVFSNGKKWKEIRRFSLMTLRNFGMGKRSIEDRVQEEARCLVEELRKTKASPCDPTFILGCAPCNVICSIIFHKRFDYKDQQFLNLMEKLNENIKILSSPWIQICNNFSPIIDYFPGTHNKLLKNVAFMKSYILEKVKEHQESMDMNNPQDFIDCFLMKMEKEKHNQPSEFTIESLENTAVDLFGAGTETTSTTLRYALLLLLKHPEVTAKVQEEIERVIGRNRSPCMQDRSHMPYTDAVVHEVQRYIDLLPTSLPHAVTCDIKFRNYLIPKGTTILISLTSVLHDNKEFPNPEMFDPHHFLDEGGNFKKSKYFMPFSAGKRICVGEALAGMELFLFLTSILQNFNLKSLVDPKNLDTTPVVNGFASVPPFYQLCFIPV

Structure (SMILES): CN1C(=O)[C@@H](NC(=O)c2nnc(Cc3ccccc3)[nH]2)COc2ccccc21 [GSK2982772]
- EC50 [1]: 13 µM
- Stability [2]: Stable
- Cmax [3]: 720 ng/mL
- Drug uptake (Heart): Active
- Drug metabolism [4]: Metabolite_Detected
- clearance [5]: 17 mL/min/kg
- Cmax [6]: 810 ng/mL
- Drug metabolism [7]: Metabolite_Detected
- Drug uptake (Blood): Active
- Drug uptake (Brain): 4%
- IC50 [8]: 195 µM
- Drug uptake (Kidney): Active
- Vd [9]: 2.2 L/kg
- Drug metabolism [10]: Metabolite_Detected
- Drug metabolism [11]: Metabolite_Detected
- bioavailability [12]: 86%
- Tmax [13]: 15 min
- fraction unbound [14]: 0.074
- Activity (Cynomolgus monkey): Non-Toxic
- IC50 [15]: 2.5 µM
- Drug metabolism [16]: Metabolite_Detected
- solubility [17]: 230 µg/mL (≈ 609 µM)
- inhibition (INH) [18]: Not Active
- solubility kinetic [19]: 100 µg/mL (≈ 265 µM)
- AUC(0-inf) [20]: 2300 ng·h/mL
- Drug metabolism [21]: Metabolite_Detected
- fraction unbound [22]: 0.042
- IC50 (Cytochrome P450 2C9): 25 µM
- AUC [23]: 2300 ng·h/mL
- bioavailability [24]: 110%
- Drug metabolism [25]: Metabolite_Detected
